# Columns and labels:
# Assay type in all cases: functional, organism-based
# [1] = tested on: Mycolicibacterium smegmatis; assay: Concentration for 100% inhibition of growth of dapsone sensitive Mycobacterium smegmatis 607 strain in vitro
# Summary of the method: (§1)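 M. smegmatis ATCC607-derived strains (one of three used, including a dapsone-sensitive one) were grown in modified Kirchner's medium with 0.5% Tween 80, inoculated with 10^5 viable cells. Drugs were added in DMSO (2% final). Roller tubes were incubated at 37 °C for 72 h. Growth was read as spectrophotometric transmission.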
# [2] = tested on: Mycolicibacterium smegmatis; assay: Concentration for complete inhibition of growth against rifampicin resistant Mycobacterium smegmatis 607 strain in vitro; Precipitation; summary of the method: as §1
# [3] = tested on: Mycolicibacterium smegmatis; assay: Concentration for complete inhibition of growth against clofazimine resistant Mycobacterium smegmatis 607 strain in vitro; Precipitation
# Summary of the method: (§2)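 Strain: 20× step-up clofazimine-resistant mutant of M. smegmatis ATCC607. 10^5 viable cells inoculated into modified Kirchner's medium with 0.5% Tween 80. Drugs were added in DMSO (2% final in all tubes). Roller tubes were incubated at 37 °C for 72 h. Growth was read as optical transmission in a spectrophotometer.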
# [4] = tested on: Mycolicibacterium smegmatis; assay: 100% inhibition of growth of rifampicin resistant Mycobacterium smegmatis 607 strain in vitro; summary of the method: as §1
# [5] = tested on: Mycolicibacterium smegmatis; assay: 100% inhibition of growth of clofazimine resistant Mycobacterium smegmatis 607 strain in vitro; summary of the method: as §2
Structure (SMILES),Concentration [1],Concentration [2],Concentration [3],Concentration [4],Concentration [5]
CCOc1ccc(Nc2cc3nc4ccccc4n(-c4ccc(OCC)cc4)c-3cc2=N)cc1,6 µg/mL,50 µg/mL,100 µg/mL,,
CC(C)C/N=c1\cc2n(-c3ccc(Cl)cc3)c3ccccc3nc-2cc1Nc1ccc(Cl)cc1,4 µg/mL,,,4 µg/mL,100 µg/mL
CCN1CCCC1C/N=c1\cc2n(-c3ccc(Cl)cc3)c3ccccc3nc-2cc1Nc1ccc(Cl)cc1 (stereo not given),1 µg/mL,,,1 µg/mL,10 µg/mL
CCNCCC/N=c1\cc2n(-c3ccc(Cl)cc3)c3ccccc3nc-2cc1Nc1ccc(Cl)cc1,0.2 µg/mL,,,0.2 µg/mL,1 µg/mL
CCN(CC)CC/N=c1\cc2n(-c3ccccc3)c3ccc(Cl)cc3nc-2cc1Nc1ccccc1,1 µg/mL,,,2 µg/mL,30 µg/mL
NCCCCC/N=c1\cc2n(-c3ccc(Cl)cc3)c3ccccc3nc-2cc1Nc1ccc(Cl)cc1,0.2 µg/mL,,,0.3 µg/mL,0.5 µg/mL
CCN(CC)CCCC(C)/N=c1\cc2n(-c3ccccc3)c3ccccc3nc-2cc1Nc1ccccc1 (stereo not given),0.3 µg/mL,,,0.4 µg/mL,2 µg/mL
c1ccc(Nc2cc3nc4ccccc4n(-c4ccccc4)c-3c/c2=N\CCN2CCNCC2)cc1,0.4 µg/mL,,,0.4 µg/mL,1 µg/mL
OCC/N=c1\cc2n(-c3ccccc3)c3ccccc3nc-2cc1Nc1ccccc1,3 µg/mL,,,5 µg/mL,20 µg/mL
CC(C)CC/N=c1\cc2n(-c3ccccc3)c3ccc(Cl)cc3nc-2cc1Nc1ccccc1,3 µg/mL,,,3 µg/mL,100 µg/mL
O=C1CCCN1CCC/N=c1\cc2n(-c3ccc(Cl)cc3)c3ccccc3nc-2cc1Nc1ccc(Cl)cc1,2 µg/mL,,,2 µg/mL,20 µg/mL
OCCNCC/N=c1\cc2n(-c3ccc(Cl)cc3)c3ccccc3nc-2cc1Nc1ccc(Cl)cc1,8 µg/mL,,,8 µg/mL,20 µg/mL
Clc1ccc(Nc2cc3nc4ccccc4n(-c4ccc(Cl)cc4)c-3c/c2=N\CCN2CCCCC2)cc1,0.4 µg/mL,,,0.5 µg/mL,10 µg/mL
Cc1ccc(Nc2cc3nc4ccccc4n(-c4ccc(C)cc4)c-3c/c2=N\C2CCCCC2)cc1,8 µg/mL,,,8 µg/mL,100 µg/mL
Clc1ccc2c(c1)nc1cc(Nc3ccccc3)/c(=N/C3CCCCC3)cc-1n2-c1ccccc1,3 µg/mL,,,0.6 µg/mL,20 µg/mL
Cc1ccc(Nc2cc3nc4ccccc4n(-c4ccc(C)cc4)c-3c/c2=N\CCCNC2CCCCC2)cc1,0.2 µg/mL,,,0.2 µg/mL,0.5 µg/mL
OC1CCC(/N=c2\cc3n(-c4ccc(Cl)cc4)c4ccccc4nc-3cc2Nc2ccc(Cl)cc2)CC1 (stereo not given),2 µg/mL,,,4 µg/mL,30 µg/mL
Clc1ccc(Nc2cc3nc4ccccc4n(-c4ccc(Cl)cc4)c-3c/c2=N\CCCN2CCCC2)cc1,0.3 µg/mL,,,0.3 µg/mL,0.8 µg/mL
CC1CCC(/N=c2\cc3n(-c4ccccc4)c4ccccc4nc-3cc2Nc2ccccc2)CC1 (stereo not given),6 µg/mL,,,8 µg/mL,100 µg/mL
CCCC/N=c1\cc2n(-c3ccccc3)c3ccccc3nc-2cc1Nc1ccccc1,3 µg/mL,,,3 µg/mL,20 µg/mL
OCCNCC/N=c1\cc2n(-c3ccccc3)c3ccccc3nc-2cc1Nc1ccccc1,5 µg/mL,,,6 µg/mL,10 µg/mL
c1ccc(Nc2cc3nc4ccccc4n(-c4ccccc4)c-3c/c2=N\CC2CCNCC2)cc1,0.3 µg/mL,,,0.3 µg/mL,0.6 µg/mL
OCCNCC/N=c1\cc2n(-c3ccccc3)c3ccc(Cl)cc3nc-2cc1Nc1ccccc1,5 µg/mL,,,10 µg/mL,20 µg/mL
CCCCN(CCCC)CCC/N=c1\cc2n(-c3ccc(Cl)cc3)c3ccccc3nc-2cc1Nc1ccc(Cl)cc1,0.4 µg/mL,,,0.8 µg/mL,12 µg/mL
C/N=c1\cc2n(-c3ccc(Cl)cc3)c3ccccc3nc-2cc1Nc1ccc(Cl)cc1,2 µg/mL,,,2 µg/mL,100 µg/mL

# — ChEMBL document CHEMBL1124233, “Clofazimine analogues active against a clofazimine-resistant organism” (J Med Chem, 1988)
